The subject of test [1] is Calf thymus DNA. In words: Binding affinity to calf thymus DNA assessed as decrease in DNA sedimentation coefficient at 20 x 10^-6 M relative to untreated control. The format is nucleic-acid assay. The following applies: Bos taurus.
The test system of test [2] is L1210. In words: Cytotoxicity against mouse L1210 cells assessed as growth inhibition at 100 ug/ml after 24 hrs. Type of test: functional. In short, it runs like this: (§1)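 L1210 leukemia cells seeded at 10^5 cells/ml and grown in static culture in RPMI 1630 medium with fetal calf serum. Drug tested at 0.01–100 µg/ml, with 24 h and 48 h exposures. Read-out is percent inhibition of growth. Assays were run in triplicate, and values are the mean of two separate experiments.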

In test [3] the test system is L1210. In words: Cytotoxicity against mouse L1210 cells assessed as growth inhibition at 100 ug/ml after 48 hrs. Type of test: functional. In short, it runs like this: as §1
Test [4] relates to L1210. In words: Cytotoxicity against mouse L1210 cells assessed as growth inhibition at 10 ug/ml after 24 hrs. Type of test: functional. Put shortly: as §1
Test [5] deals with L1210. In words: Cytotoxicity against mouse L1210 cells assessed as growth inhibition at 10 ug/ml after 48 hrs. Type of test: functional. In short, it runs like this: as §1
The subject of test [6] is L1210. In words: Cytotoxicity against mouse L1210 cells assessed as growth inhibition at 1 ug/ml after 24 hrs. The format is functional. In short, it runs like this:
as §1

For test [7], the system named is L1210. In words: Cytotoxicity against mouse L1210 cells assessed as growth inhibition at 1 ug/ml after 48 hrs. Type of test: functional. Put shortly: as §1
Test [8] has as its system L1210. In words: Cytotoxicity against mouse L1210 cells assessed as growth inhibition at 0.1 ug/ml after 24 hrs. Type of test: functional. Put shortly: as §1
Test [9] deals with L1210. In words: Cytotoxicity against mouse L1210 cells assessed as growth inhibition at 0.1 ug/ml after 48 hrs. Type of test: functional. In short, it runs like this: as §1
Test [10] relates to L1210. In words: Cytotoxicity against mouse L1210 cells assessed as growth inhibition at 0.01 ug/ml after 24 hrs. Type of test: functional. In short, it runs like this:
as §1

Test [11] concerns L1210. In words: Cytotoxicity against mouse L1210 cells assessed as growth inhibition at 0.01 ug/ml after 48 hrs. Type of test: functional. Put shortly: as §1
For test [12], the system named is Calf thymus DNA. In words: Binding affinity to calf thymus DNA assessed as decrease in DNA sedimentation coefficient at 5.2 x 10^-6 M relative to untreated control. Type of test: nucleic-acid assay. The following applies: Bos taurus. Put shortly:
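Calf thymus DNA was mixed with compound at 5.2 × 10^-6 M and incubated 30 min at about 22°. Sedimentation was run in an analytical ultracentrifuge at 20°, with UV scanning at 260 nm. Each run included a drug-free DNA control. Sedimentation coefficients were not corrected for density or viscosity.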

Test [13] deals with T1, Bacterial DNA-directed RNA polymerase (Bacteria) (UniProt P0A8V2+P0A7Z4+P0A8T7+P0A800). In words: Stimulation of Escherichia coli DNA-primed RNA polymerase activity using [8-14C]ATP at 400 ug/ml by scintillation counting. The format is protein-complex assay. In short, it runs like this:
(§2)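 Commercial E. coli RNA polymerase was used, with calf thymus DNA template (3.65 µg) in 0.125 ml containing Tris-HCl pH 8.0, MgCl2, β-mercaptoethanol, CTP/UTP/GTP (0.019 µmol each) and [8-14C]ATP (0.019 µmol). Compound in DMSO was added before the enzyme; controls received DMSO. Mixtures were incubated 10 min at 37°. Acid-insoluble label was collected by filter-disk assay and counted by liquid scintillation.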

In test [14] the target is T1, Bacterial DNA-directed RNA polymerase (Bacteria). In words: Stimulation of Escherichia coli DNA-primed RNA polymerase activity using [8-14C]ATP at 200 ug/ml by scintillation counting. The format is protein-complex assay. Put shortly: as §2
Test [15] has the same target. In words: Stimulation of Escherichia coli DNA-primed RNA polymerase activity using [8-14C]ATP at 100 ug/ml by scintillation counting. The format is protein-complex assay. Put shortly: as §2
For test [16] the target is unchanged. In words: Stimulation of Escherichia coli DNA-primed RNA polymerase activity using [8-14C]ATP at 50 ug/ml by scintillation counting. The format is protein-complex assay. Put shortly: as §2
Test [17] shares this target. In words: Stimulation of Escherichia coli DNA-primed RNA polymerase activity using [8-14C]ATP at 25 ug/ml by scintillation counting. The format is protein-complex assay. Put shortly:
as §2

For test [18] the target is unchanged. In words: Stimulation of Escherichia coli DNA-primed RNA polymerase activity using [8-14C]ATP by scintillation counting. Type of test: protein-complex assay. Put shortly: as §2
Test [19] addresses Bacterial DNA-directed RNA polymerase (Bacteria, UniProt P0A7Z4+P0A800+P0A8T7+P0A8V2). In words: Inhibition of Escherichia coli DNA-primed RNA polymerase activity using [8-14C]ATP by scintillation counting. The format is protein-complex assay. In short, it runs like this: as §2
In test [20] the target is T1, Bacterial DNA-directed RNA polymerase (Bacteria). In words: Inhibition of Escherichia coli DNA-primed RNA polymerase activity using [8-14C]ATP at 400 ug/ml by scintillation counting. Type of test: protein-complex assay. Set-up: scale not given: the % may be the effect or the level left. In short, it runs like this:
as §2

Test [21] has the same target. In words: Inhibition of Escherichia coli DNA-primed RNA polymerase activity using [8-14C]ATP at 200 ug/ml by scintillation counting. Type of test: protein-complex assay. More on the design: scale not given: the % may be the effect or the level left. In short, it runs like this: as §2
Test [22] shares this target. In words: Inhibition of Escherichia coli DNA-primed RNA polymerase activity using [8-14C]ATP at 100 ug/ml by scintillation counting. Type of test: protein-complex assay. Set-up: scale not given: the % may be the effect or the level left. In short, it runs like this:
as §2

Test [23] shares this target. In words: Inhibition of Escherichia coli DNA-primed RNA polymerase activity using [8-14C]ATP at 50 ug/ml by scintillation counting. The format is protein-complex assay. Set-up: scale not given: the % may be the effect or the level left. In short, it runs like this: as §2
The target is the same in test [24]. In words: Inhibition of Escherichia coli DNA-primed RNA polymerase activity using [8-14C]ATP at 25 ug/ml by scintillation counting. The format is protein-complex assay. More on the design: scale not given: the % may be the effect or the level left. Put shortly: as §2
Test [25] relates to Calf thymus DNA. In words: Binding affinity to calf thymus DNA by ESR spectrum. Type of test: nucleic-acid assay. The following applies: Bos taurus.

Active and inactive are the calls of the source. No cut-off for these calls is given here.

T1 sequence (P0A7Z4 whole entry partner): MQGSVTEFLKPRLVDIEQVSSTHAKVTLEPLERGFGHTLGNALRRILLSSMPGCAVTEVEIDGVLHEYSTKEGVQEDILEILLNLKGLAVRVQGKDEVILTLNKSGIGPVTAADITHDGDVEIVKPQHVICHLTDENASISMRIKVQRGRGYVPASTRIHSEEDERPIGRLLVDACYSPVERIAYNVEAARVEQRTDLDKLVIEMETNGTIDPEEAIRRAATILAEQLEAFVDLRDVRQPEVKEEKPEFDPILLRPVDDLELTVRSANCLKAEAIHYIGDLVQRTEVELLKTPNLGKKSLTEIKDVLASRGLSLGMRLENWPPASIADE
T1 sequence (P0A800 2-91 partner limits assumed): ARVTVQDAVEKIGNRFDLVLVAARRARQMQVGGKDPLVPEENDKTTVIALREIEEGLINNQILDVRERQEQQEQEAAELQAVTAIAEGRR
T1 sequence (P0A8T7 whole entry partner): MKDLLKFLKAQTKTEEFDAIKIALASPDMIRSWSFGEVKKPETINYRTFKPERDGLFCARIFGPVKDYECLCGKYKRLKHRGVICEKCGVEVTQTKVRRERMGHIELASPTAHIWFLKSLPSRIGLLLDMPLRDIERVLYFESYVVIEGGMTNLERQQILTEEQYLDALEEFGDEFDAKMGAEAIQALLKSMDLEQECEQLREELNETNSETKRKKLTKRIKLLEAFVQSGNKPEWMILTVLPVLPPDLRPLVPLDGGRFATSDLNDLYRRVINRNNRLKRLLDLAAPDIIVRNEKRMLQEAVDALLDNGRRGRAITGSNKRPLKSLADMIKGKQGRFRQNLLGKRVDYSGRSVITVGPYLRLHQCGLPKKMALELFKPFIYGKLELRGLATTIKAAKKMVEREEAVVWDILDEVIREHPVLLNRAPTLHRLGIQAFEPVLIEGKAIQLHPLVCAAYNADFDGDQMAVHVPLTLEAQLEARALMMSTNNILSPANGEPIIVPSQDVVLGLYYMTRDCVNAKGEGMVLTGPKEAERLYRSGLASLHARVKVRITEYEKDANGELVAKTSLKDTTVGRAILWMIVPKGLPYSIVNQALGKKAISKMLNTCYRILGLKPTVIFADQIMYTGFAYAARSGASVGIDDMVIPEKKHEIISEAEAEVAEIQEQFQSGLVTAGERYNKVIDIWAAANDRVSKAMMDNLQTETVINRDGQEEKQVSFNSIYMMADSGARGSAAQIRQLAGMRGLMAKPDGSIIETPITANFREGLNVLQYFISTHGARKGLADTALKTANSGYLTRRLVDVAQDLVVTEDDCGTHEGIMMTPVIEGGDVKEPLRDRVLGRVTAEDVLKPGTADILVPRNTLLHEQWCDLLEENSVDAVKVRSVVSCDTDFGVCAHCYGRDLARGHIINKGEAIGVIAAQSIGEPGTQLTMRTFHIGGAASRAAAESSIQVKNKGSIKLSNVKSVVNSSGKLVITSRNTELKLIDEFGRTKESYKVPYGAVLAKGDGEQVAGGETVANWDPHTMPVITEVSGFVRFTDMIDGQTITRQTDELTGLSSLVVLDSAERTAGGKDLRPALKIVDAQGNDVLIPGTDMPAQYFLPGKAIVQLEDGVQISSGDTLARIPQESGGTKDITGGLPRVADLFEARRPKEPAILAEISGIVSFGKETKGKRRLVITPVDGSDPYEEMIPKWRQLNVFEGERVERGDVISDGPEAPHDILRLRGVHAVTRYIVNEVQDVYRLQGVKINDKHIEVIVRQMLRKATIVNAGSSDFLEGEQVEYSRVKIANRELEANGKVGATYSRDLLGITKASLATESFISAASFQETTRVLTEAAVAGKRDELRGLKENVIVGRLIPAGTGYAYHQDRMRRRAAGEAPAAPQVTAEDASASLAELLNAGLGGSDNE
T1 sequence (P0A8V2 whole entry): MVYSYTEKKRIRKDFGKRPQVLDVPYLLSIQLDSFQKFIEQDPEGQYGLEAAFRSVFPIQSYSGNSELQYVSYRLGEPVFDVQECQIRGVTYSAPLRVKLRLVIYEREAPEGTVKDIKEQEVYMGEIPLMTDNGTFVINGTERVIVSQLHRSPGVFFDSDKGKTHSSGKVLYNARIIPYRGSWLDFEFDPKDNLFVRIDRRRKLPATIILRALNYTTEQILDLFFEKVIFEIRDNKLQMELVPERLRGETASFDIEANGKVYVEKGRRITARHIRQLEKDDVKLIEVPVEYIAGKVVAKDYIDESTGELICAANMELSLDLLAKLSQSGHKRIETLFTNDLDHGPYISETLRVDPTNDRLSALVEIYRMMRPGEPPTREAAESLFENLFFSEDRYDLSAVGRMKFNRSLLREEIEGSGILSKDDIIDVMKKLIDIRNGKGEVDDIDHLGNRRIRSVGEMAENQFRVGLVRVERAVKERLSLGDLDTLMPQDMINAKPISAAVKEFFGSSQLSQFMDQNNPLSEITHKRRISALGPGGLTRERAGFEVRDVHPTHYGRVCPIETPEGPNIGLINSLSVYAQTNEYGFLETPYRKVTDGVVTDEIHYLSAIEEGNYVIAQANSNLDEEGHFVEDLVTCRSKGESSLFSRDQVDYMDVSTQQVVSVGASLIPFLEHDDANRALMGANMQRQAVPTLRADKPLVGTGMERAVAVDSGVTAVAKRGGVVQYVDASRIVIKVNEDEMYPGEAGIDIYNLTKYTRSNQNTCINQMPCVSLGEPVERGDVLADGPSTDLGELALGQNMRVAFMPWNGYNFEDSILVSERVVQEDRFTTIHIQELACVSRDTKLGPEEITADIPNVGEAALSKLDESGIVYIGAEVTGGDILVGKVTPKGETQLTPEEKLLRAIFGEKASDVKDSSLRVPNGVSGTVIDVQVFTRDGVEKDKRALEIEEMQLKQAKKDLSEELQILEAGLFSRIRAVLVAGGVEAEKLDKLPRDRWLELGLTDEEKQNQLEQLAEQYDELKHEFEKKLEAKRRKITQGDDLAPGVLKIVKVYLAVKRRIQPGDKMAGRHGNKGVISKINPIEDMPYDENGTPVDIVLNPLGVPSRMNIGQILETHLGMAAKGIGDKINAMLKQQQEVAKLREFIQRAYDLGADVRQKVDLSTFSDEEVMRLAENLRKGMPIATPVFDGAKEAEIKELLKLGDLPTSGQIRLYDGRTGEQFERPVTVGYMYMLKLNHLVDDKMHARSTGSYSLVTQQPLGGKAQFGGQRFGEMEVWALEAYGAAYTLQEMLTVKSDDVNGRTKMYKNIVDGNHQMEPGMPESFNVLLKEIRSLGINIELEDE

Turning to `Nc1ccc2cc3ccc(N)cc3nc2c1`, the Ratio in test [1] amounted to 1.13.
With `COc1ccc2nc3cc(Cl)ccc3c(NCC3CC(C)(C)N([O])C3(C)C)c2c1` (stereo unspecified), the growth inhibition (GI) in test [2] worked out at 40%; in test [3] it was 74%; in test [4], 35%; in test [5], 76%; in test [6], 6%; in test [7], 19%. For the same molecule, the growth inhibition (GI) was determined as 0% in [8], 5% in test [9], 10% in test [10] and 7% in [11]. For the same molecule, the Ratio in [12] was found to be 1.04. The Activity in test [13] was 107%; in test [14], 102%; in test [15] it was 106%; in [16], 106%; in test [17], 112%; in [18], “Dose-dependent effect”.
In the case of `CCN(CC)CCCC(C)Nc1c2ccc(Cl)cc2nc2ccc(OC)cc12` (stereo unspecified) [QUINACRINE], the concentration for half-maximal inhibition (IC50) (as a rule, the concentration needed to halve the response being measured) in test [19] worked out at 20 µM.
Turning to `Nc1c2ccccc2nc2ccccc12`, the Activity in [20] worked out at 1.8%; in [21], 4%; in [22], 31%; in test [23], 31%; in test [24], 40%.
Consider `COc1ccc2nc3cc(Cl)ccc3c(NC3CC(C)(C)N([O])C(C)(C)C3)c2n1`, for which the growth inhibition (GI) in [2] amounted to 0%; in [3], 38%; in [4], 0%; in test [5], 15%; in test [6], 0%; in [7], 0%. Besides, the growth inhibition (GI) in test [8], in [9], in [10] and in [11] was 0% throughout. Moreover, the Ratio in [12] was 1.05. The Activity in [13] was 108%; in [14], 114%; in test [15], 110%; in test [16], 110%; in [17], 108%; in [18], “Dose-dependent effect”.
`CC1(C)CC(NCCCNc2c3ccccc3nc3ccccc23)CC(C)(C)N1[O]`: the growth inhibition (GI) in [2] was found to be 47%; in test [3], 86%; in test [4] it was 56%; in [5], 87%; in test [6] it was 10%; in test [7], 16%. Moreover, the growth inhibition (GI) in test [8], in test [9], in test [10] and in test [11] was 0% throughout. Besides, the Activity was 12% in test [20]; 20% in test [21]; 31% in test [22]; 42% in test [23]; 71% in [24].
Turning to `CC1(C)CC(CNc2c3ccccc3nc3ccccc23)C(C)(C)N1[O]` (stereo unspecified), the growth inhibition (GI) in test [2] stood at 48%; in test [3], 82%; in test [4], 46%; in test [5], 79%; in [6], 12%; in test [7], 29%. For the same molecule, the growth inhibition (GI) worked out at 3% in test [8], 2% in test [9], 0% in test [10] and 3% in test [11]. Moreover, the Ratio in test [12] was determined as 1.08. The Activity stood at 10% in test [20]; 22% in [21]; 45% in test [22]; 70% in test [23]; 87% in [24].
With `COc1ccc2nc3cc(Cl)ccc3c(NC3CC(C)(C)N([O])C(C)(C)C3)c2c1`, the growth inhibition (GI) in test [2] worked out at 6%; in test [3] it was 78%; in [4] it was 11%; in test [5], 63%; in test [6], 9%; in [7], 24%. For the same molecule, the growth inhibition (GI) in test [8] amounted to 12%; in [9], 7%; in test [10], 3%; in test [11], 8%. The Ratio in [12] was determined as 1.02. In addition, the Activity in [13] is 116%; in test [14] it was 125%; in test [15] it was 129%; in test [16], 120%; in test [17] it was 108%; in test [18], “Dose-dependent effect”. The outcome in test [25] was Active.
For the molecule `CC1(C)CC(Nc2c3ccccc3nc3ccccc23)CC(C)(C)N1[O]`, the growth inhibition (GI) in [2] was 53%; in test [3], 87%; in [4], 49%; in [5], 84%; in test [6], 27%; in test [7] it was 56%. Besides, the growth inhibition (GI) in test [8] was found to be 1%; in test [9] it was 7%; in [10], 0%; in [11], 2%. In addition, the Ratio in [12] amounted to 1.04. Moreover, the Activity in [20] was found to be 9%; in test [21], 21%; in [22], 36%; in test [23] it was 77%; in test [24] it was 96%.
Take `COc1cc(NS(C)(=O)=O)ccc1Nc1c2ccccc2nc2ccccc12` [AMSACRINE]: the inhibition of growth at 100 µg/mL in test [2] (L1210, 24 h, read-out: GI) came to 57%; in test [3] (L1210, 48 h, read-out: GI) it was 92%. Also, the inhibition of growth at 10 µg/mL came out at 50% in [4] (L1210, 24 h, read-out: GI) and 87% in test [5] (L1210, 48 h, read-out: GI). Further, the inhibition of growth at 1 µg/mL in test [6] (L1210, 24 h, read-out: GI) was 42%; in test [7] (L1210, 48 h, read-out: GI), 82%. The inhibition of growth at 0.1 µg/mL was 29% in [8] (L1210, 24 h, read-out: GI) and 75% in [9] (L1210, 48 h, read-out: GI). Further, the inhibition of growth at 0.01 µg/mL stood at 6% in [10] (L1210, 24 h, read-out: GI) and 8% in test [11] (L1210, 48 h, read-out: GI).

(Values after ChEMBL document CHEMBL3272030, “Synthesis and biological properties of some spin-labeled 9-aminoacridines” (J Med Chem, 1976).)
